Values after ≈ are worked out from the molar mass of the structure shown. Active and inactive are the calls of the source. The calls are words filed in the database; no cut-off is given here.
Tests used:
KB = assay: Cytotoxicity against human KB cells; type: functional, cell-based
LoVo = assay: Cytotoxicity against human LoVo cells; type: functional, cell-based
Mus musculus = species: Mus musculus; assay: Toxicity in mouse assessed as lethal dose; type: organism-based; settings: in vivo
MC-38 = assay: Antitumor activity against mouse C38 cells at 1.2 to 1.5 mg/kg; type: functional, organism-based
How it was run: (§1)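 In vivo mice with murine colon adenocarcinoma C38 or mammary adenocarcinoma M16, dosed at sublethal levels of 1.2-1.5 mg/kg.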

M16 = assay: Antitumor activity against mouse M16 cells at 1.2 to 1.5 mg/kg; type: functional, organism-based; how it was run: as §1
A10 [1] = assay: Disruption of cellular microfilament network in rat A10 cells at 0.01 to 5.0 ug/mL; type: functional, cell-based
How it was run: (§2)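 A-10 smooth muscle cells grown on glass coverslips in Basal Medium Eagle with 10% fetal calf serum, exposed to a range of concentrations or vehicle for 24 h. Microfilaments stained 45 min with 100 nM TRITC-phalloidin, chromatin stained with DAPI, and cells examined by fluorescence microscopy.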

A10 [2] = assay: Disruption of cytoskeleton in rat A10 cells assessed as neuron-like gross cellular morphology; type: functional, cell-based; how it was run: as §2
A10 [3] = assay: Disruption of cytoskeleton in rat A10 cells assessed as cells with two nuclei; type: functional, cell-based; how it was run: as §2
A10 [4] = assay: Induction of apoptosis in rat A10 cells assessed as apoptotic bodies at 0.01 ug/mL; type: functional, cell-based; how it was run: as §2
A10 [5] = assay: Disruption of microtubules in rat A10 cells; type: functional, cell-based
[6] = biological target: T1, DNA topoisomerase 1 (Homo sapiens) (UniProt P11387); assay: Inhibition of topoisomerase 1 at 5 ug/mL
T1 sequence (whole entry): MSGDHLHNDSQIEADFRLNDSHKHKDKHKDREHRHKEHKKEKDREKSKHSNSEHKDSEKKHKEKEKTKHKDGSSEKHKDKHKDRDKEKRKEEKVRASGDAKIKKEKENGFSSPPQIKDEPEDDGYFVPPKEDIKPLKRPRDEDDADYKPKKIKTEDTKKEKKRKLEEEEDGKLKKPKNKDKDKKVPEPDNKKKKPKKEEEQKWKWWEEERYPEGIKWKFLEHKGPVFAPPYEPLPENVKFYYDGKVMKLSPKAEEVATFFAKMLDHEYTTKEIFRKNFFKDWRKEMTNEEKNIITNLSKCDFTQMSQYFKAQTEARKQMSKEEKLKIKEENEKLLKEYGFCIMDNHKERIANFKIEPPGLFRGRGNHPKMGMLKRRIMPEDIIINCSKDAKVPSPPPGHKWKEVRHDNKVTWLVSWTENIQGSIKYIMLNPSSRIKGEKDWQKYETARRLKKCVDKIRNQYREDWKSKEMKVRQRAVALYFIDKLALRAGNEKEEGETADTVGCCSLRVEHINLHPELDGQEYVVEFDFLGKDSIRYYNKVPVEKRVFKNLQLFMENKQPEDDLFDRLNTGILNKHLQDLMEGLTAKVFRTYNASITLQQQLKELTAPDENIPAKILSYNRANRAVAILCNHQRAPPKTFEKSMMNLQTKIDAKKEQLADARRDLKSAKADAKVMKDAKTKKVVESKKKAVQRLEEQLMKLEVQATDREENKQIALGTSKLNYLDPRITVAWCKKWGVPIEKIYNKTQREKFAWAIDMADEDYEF

[7] = biological target: T1, DNA topoisomerase 1 (Homo sapiens); assay: Inhibition of topoisomerase 1 at 10 ug/mL

CC[C@H](C)[C@@H]1NC(=O)CNC(=O)c2csc(n2)[C@H](C(C)(C)O)OC(=O)C(C)(C)[C@H](CCCC(C)(Cl)Cl)OC(=O)c2csc1n2 [LYNGBYABELLIN A]
IC50 (KB): 0.03 µg/mL (≈ 0.0434 µM) | IC50 (LoVo): 0.5 µg/mL (≈ 0.723 µM) | Activity (Mus musculus): 2.4 mg/kg | Activity (MC-38): inactive | Activity (M16): inactive | Activity (A10 [1]): Active | Activity (A10 [2]): Active | Activity (A10 [3]): Active | Activity (A10 [4]): Active | Activity (A10 [5]): inactive | Activity [6]: inactive | Activity [7]: inactive

Source: ChEMBL document CHEMBL1154576, “Isolation, structure determination, and biological activity of Lyngbyabellin A from the marine cyanobacterium lyngbya majuscula” (J Nat Prod, 2000)
